Test results reported in article PMC2585982 (Toxicology and applied pharmacology, 2008).
Read-outs that look alike come from different tables or passages of the source.

How the values were obtained:
P450 = assay: Liver microsomal P450 content after oral dosing of mice; type: in vivo; details: C57BL/6 mice, 100 mg/kg p.o. 3 days, vs corn oil
GSTμ = assay: Western blot of liver cytosol, GSTμ protein expression; type: in vivo, mice; details: C57BL/6 mice, 100 mg/kg p.o. 3 days
NQO = assay: Liver cytosolic NQO activity; type: in vivo, mice; details: C57BL/6 mice, 100 mg/kg p.o. 3 days, vs corn oil
P450s 2B9/10 = assay: Liver microsomal P450 2B activity; type: in vivo, mice
P450 3A11 [1] = assay: Western blot of liver microsomes, P450 3A11 protein expression; details: C57BL/6 mice, 100 mg/kg p.o. 3 days
P450s 1A1/2 = assay: Liver microsomal P450 1A activity; type: in vivo, mice; details: C57BL/6 mice, 100 mg/kg p.o. 3 days, vs corn oil
P450 2B10 = assay: Western blot of liver microsomes, P450 2B10 protein expression; details: C57BL/6 mice, 100 mg/kg p.o. 3 days
P450 1A1/1A2 [2] = details: mouse, in vivo, po, 100 mg/kg
P450 3A11 [3] = assay: Liver microsomal P450 3A activity; type: in vivo, mice
PXR [4] = molecular target: T1, PXR (Mus musculus, UniProt O54915); assay: GAL-PXR reporter assay; type: cell-based; details: CV-1 cells, 18–24 h
T1 sequence (O54915 143-430 limits assumed): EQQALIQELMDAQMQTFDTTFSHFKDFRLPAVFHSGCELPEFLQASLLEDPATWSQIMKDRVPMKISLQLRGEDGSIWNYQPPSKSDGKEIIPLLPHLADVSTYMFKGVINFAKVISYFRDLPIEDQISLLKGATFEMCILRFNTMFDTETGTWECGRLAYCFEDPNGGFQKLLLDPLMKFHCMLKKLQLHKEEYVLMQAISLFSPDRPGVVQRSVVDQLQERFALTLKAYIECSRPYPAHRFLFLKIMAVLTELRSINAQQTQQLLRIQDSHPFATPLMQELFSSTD

PXR [5] = molecular target: T2, PXR (Mus musculus, UniProt O54915); assay: PXR-DR3 reporter assay; type: cell-based; details: CV-1 cells, full length PXR
T2 sequence (O54915 1-431): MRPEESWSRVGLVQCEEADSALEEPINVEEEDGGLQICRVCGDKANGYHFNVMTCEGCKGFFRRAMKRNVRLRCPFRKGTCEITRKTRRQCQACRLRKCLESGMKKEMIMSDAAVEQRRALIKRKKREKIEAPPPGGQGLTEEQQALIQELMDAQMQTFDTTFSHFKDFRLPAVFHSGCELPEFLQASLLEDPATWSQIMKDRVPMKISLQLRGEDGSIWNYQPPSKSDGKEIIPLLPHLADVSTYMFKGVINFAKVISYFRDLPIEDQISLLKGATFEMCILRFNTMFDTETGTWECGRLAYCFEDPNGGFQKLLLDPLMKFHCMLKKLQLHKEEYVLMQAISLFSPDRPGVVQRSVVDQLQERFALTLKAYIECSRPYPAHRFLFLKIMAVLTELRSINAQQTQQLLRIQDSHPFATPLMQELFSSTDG
T2 sequence (P19793 1-462 partner): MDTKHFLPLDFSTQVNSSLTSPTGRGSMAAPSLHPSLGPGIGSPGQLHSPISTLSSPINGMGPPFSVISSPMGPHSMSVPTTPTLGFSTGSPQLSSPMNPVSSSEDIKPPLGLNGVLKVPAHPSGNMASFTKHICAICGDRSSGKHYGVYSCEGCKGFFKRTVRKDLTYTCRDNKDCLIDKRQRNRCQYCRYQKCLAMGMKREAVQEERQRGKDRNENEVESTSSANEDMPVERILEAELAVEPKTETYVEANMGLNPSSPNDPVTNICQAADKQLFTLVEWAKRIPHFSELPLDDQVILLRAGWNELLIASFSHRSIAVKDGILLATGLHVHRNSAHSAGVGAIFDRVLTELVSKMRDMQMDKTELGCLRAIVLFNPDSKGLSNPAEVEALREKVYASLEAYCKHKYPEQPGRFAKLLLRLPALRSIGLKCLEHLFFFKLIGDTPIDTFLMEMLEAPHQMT

PXR LBD and SRC-1 RID = PXR LBD and SRC-1 RID (Mus musculus, UniProt O54915); assay: Mammalian two-hybrid assay, Gal-SRC-1 RID + VP-L-PXR in CV-1 cells; type: cell-based; details: isopimpinellin 50 μM; PCN 10 μM; Figure 7A
PXR LBD and SRC-1 RID, sequence (Q15788 570-780 partner limits assumed, one chain of several): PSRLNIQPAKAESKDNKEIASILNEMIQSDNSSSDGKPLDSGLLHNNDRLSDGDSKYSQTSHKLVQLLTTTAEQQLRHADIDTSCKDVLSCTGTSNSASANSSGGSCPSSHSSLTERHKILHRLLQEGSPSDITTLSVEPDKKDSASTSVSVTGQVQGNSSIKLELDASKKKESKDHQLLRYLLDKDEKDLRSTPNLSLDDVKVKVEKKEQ
How it was run: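 Mammalian two-hybrid in CV-1 cells co-transfected with Gal-SRC-1 RID and/or VP-L-PXR, plus MH100-tk-luc reporter and CMX-β-gal. Cells were exposed to compound or solvent control in medium for 18–24 h. Interaction was taken as luciferase activity normalised to β-gal activity; mean ± SD.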

Cyp3a11 mRNA = assay: Northern blot of liver RNA, Cyp3a11 mRNA in CAR; details: isopimpinellin 150 mg/kg p.o. 24 h, TC 3 mg/kg i.p. 6 h
[6] = molecular target: mCAR-LBD fused to the Gal4 DNA binding domain (Mus musculus, UniProt O35627); assay: CAR transfection assay, Gal4-mCAR LBD fusion reporter in HepG2 cells; type: cell-based, murine; details: HepG2, 4 μM androstanol; 250 nM TC or 0.1–100 μM isopimpinellin, 24 h
mCAR-LBD fused to the Gal4 DNA binding domain, sequence (O35627 119-358 limits assumed): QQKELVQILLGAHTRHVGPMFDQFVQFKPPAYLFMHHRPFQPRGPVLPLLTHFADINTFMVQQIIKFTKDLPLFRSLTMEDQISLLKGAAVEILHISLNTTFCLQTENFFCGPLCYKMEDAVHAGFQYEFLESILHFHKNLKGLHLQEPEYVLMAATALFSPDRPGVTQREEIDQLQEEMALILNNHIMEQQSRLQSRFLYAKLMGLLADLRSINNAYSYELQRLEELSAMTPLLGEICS

Cyp2b10 mRNA = assay: Northern blot of liver RNA, Cyp2b10 mRNA in CAR; details: isopimpinellin 150 mg/kg p.o. 24 h, TC 3 mg/kg i.p. 6 h
GSTp mRNA = assay: Northern blot of liver RNA, GSTp mRNA in CAR; type: in vivo, mice; details: isopimpinellin 150 mg/kg p.o. 24 h; TC 3 mg/kg i.p. 6 h
GSTa1 mRNA = assay: Northern blot of liver RNA, GSTa1 mRNA in CAR; type: in vivo, mice; details: isopimpinellin 150 mg/kg p.o. 24 h; TC 3 mg/kg i.p. 6 h
full-length mCAR = full-length mCAR (Mus musculus, UniProt O35627); assay: CAR transfection assay, full-length mCAR reporter in HepG2 cells; type: cell-based, murine; details: 4 μM androstanol
full-length mCAR, sequence (O35627 whole entry): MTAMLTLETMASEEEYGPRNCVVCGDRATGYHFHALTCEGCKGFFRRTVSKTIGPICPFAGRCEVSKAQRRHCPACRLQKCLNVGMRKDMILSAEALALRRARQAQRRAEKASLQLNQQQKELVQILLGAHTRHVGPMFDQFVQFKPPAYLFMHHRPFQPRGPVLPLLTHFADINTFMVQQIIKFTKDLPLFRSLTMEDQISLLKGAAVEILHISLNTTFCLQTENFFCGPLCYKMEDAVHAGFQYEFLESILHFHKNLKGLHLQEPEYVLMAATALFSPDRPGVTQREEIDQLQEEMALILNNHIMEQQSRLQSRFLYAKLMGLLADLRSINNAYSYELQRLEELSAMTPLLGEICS
How it was run: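 HepG2 cells in DMEM with 10% FBS were plated at 10^5 per well in charcoal-stripped serum. They were co-transfected with pCMX-mCAR or empty pCMX, a […] (LXRE)3 firefly luciferase reporter and a pRL-tk renilla control. At 70–80% confluence, cells got 4 μM androstanol, 0.1% DMSO or 4 μM […] plus 250 nM reference agonist or 0.1–100 μM test compound. After 24 h, firefly/renilla ratio was read; mean ± SD, ≥3 experiments.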

GST (DCNB, GST μ) = assay: Liver cytosolic GST activity, DCNB as substrate, after oral dosing of mice; type: in vivo; details: C57BL/6 mice, 100 mg/kg p.o. 3 days, vs corn oil
P450 1A1/1A2 [7] = assay: Western blot of liver microsomes, P450 1A1/1A2 protein expression; details: C57BL/6 mice, 100 mg/kg p.o. 3 days
[8] = C57BL/6 mice, 100 mg/kg p.o. 3 days, vs corn oil

## CCC1(c2ccccc2)C(=O)NC(=O)NC1=O [PB, Phenobarbital, reference compound]
P450
  P450 content, liver microsomes: increased
GSTμ
  Liver cytosolic GSTμ protein expression (western blot densitometry): greater effect
NQO
  Increase in NQO activity, liver cytosol: not significantly different from the control group
P450s 2B9/10; [8]
  Increase in P450 2B activity (pentoxyresorufin), liver microsomes: significant increase
P450 3A11 [1]
  P450 3A11 protein expression (western blot densitometry): increased
P450s 1A1/2
  P450 1 activity (ethoxyresorufin), liver microsomes: significant increase
P450 2B10
  P450 2B10 protein expression (western blot densitometry): increased
P450 1A1/1A2 [2]
  P450 1A1/1A2 protein expression (western blot densitometry): increased
P450 3A11 [3]; mouse, in vivo, po, 100 mg/kg
  Increase in P450 3A activity (testosterone), liver microsomes: 3–4 fold

## CC(=O)[C@H]1[C@H](C#N)C[C@H]2[C@@H]3CC=C4C[C@@H](O)CC[C@]4(C)[C@H]3CC[C@@]21C [PCN, reference compound]
PXR [4]
  Max (concentration to reach maximal effect), GAL-PXR: 3,000 nM
PXR [4]; luciferase normalized by β-gal
  ED50, GAL-PXR activation: 63 nM
PXR [5]
  Max (concentration to reach maximal effect), PXR-DR3: 100 nM
PXR [5]; 18–24 h
  ED50, PXR-DR3 activation: 20 nM
PXR LBD and SRC-1 RID
  Induced interaction of PXR LBD and SRC-1 RID compared to the control: similar

## Clc1cnc(Oc2ccc(Oc3ncc(Cl)cc3Cl)cc2)c(Cl)c1 [TC, 1,4-bis[2-(3,5-dichloropyridyloxy)]benzene, reference compound]
Cyp3a11 mRNA
  Induction of hepatic Cyp3a11 mRNA, CAR(−/−) mice: absent
Cyp3a11 mRNA; male and female
  Induction of hepatic Cyp3a11 mRNA, CAR(+/+) mice: ~ 4 fold
[6]
  Effect on the inhibitory effect of androstanol on Gal4 reporter expression (mCAR-LBD): counteracted
Cyp2b10 mRNA
  Induction of hepatic Cyp2b10 mRNA, CAR(−/−) mice: absent
Cyp2b10 mRNA; male and female
  Induction of hepatic Cyp2b10 mRNA, CAR(+/+) mice: ~ 4 fold
GSTp mRNA
  Increase in hepatic GSTp mRNA, CAR(−/−) mice: no increase
  Increase in hepatic GSTp mRNA, female CAR(+/+) mice: ~ 4 fold
GSTa1 mRNA
  Increase in hepatic GSTa1 mRNA, female CAR(−/−) mice: did not increase
  Increase in hepatic GSTa1 mRNA, male CAR(−/−) mice: did not increase
  Increase in hepatic GSTa1 mRNA, male and female CAR(+/+) mice: 8–10 fold

## C[C@@]12CCC[C@H]1[C@@H]1CC[C@H]3C[C@@H](O)CC[C@]3(C)[C@H]1CC2 [androstanol]
full-length mCAR
  Constitutive CAR transactivation: blocked

## O=c1ccc2ccc3occc3c2o1 [angelicin]
GST (DCNB, GST μ)
  GST activity using DCNB as a substrate, liver cytosol: highest increase
P450 3A11 [3]; [8]
  Increase in P450 3A activity (testosterone), liver microsomes: not statistically significant
P450 1A1/1A2 [7]
  P450 1A1/1A2 protein expression (western blot densitometry): increased

## CC(C)=CCC/C(C)=C/COc1ccc2ccc(=O)oc2c1 [auraptene]
P450 3A11 [1]
  P450 3A11 protein expression (western blot densitometry): did not have any apparent effect
P450 2B10
  P450 2B10 protein expression (western blot densitometry): did not have any apparent effect
P450 1A1/1A2 [7]
  P450 1A1/1A2 protein expression (western blot densitometry): did not have any apparent effect

## CC(C)=CCC/C(C)=C/COc1c2ccoc2cc2oc(=O)ccc12 [bergamottin]
NQO
  Increase in NQO activity, liver cytosol: 2–3 fold
P450s 2B9/10; mouse, in vivo, po, 100 mg/kg
  Increase in P450 2B activity (pentoxyresorufin), liver microsomes: ~ 5 fold
P450 3A11 [1]
  P450 3A11 protein expression (western blot densitometry): increased
P450 2B10
  P450 2B10 protein expression (western blot densitometry): increased
P450 3A11 [3]; [8]
  Increase in P450 3A activity (testosterone), liver microsomes: 3–4 fold
P450 1A1/1A2 [7]
  P450 1A1/1A2 protein expression (western blot densitometry): increased

## O=c1ccc2ccccc2o1 [coumarin, 1,2-benzopyrone]
GST (DCNB, GST μ)
  GST activity using DCNB as a substrate, liver cytosol: highest increase
NQO
  Increase in NQO activity, liver cytosol: 2–3 fold
P450 3A11 [1]
  P450 3A11 protein expression (western blot densitometry): did not have any apparent effect
P450 2B10
  P450 2B10 protein expression (western blot densitometry): did not have any apparent effect
P450 1A1/1A2 [7]
  P450 1A1/1A2 protein expression (western blot densitometry): did not have any apparent effect

## COc1cc(OC)c2ccc(=O)oc2c1 [limettin, 5,7-dimethoxycoumarin]
P450 3A11 [1]
  P450 3A11 protein expression (western blot densitometry): did not have any apparent effect
P450 2B10
  P450 2B10 protein expression (western blot densitometry): did not have any apparent effect
P450 1A1/1A2 [7]
  P450 1A1/1A2 protein expression (western blot densitometry): did not have any apparent effect
